Source: ChEMBL document CHEMBL1159060, “2-Dialkynyl derivatives of (N)-methanocarba nucleosides: 'Clickable' A(3) adenosine receptor-selective agonists” (Bioorg Med Chem, 2010)

What was measured:
[1] = target: T1, Adenosine receptor A1 (Homo sapiens) (UniProt P30542); test: Displacement of [3H]NECA from human recombinant adenosine A1 receptor expressed in CHO cells at 10 uM by liquid scintillation counting; format: cell-based
T1 sequence (whole entry): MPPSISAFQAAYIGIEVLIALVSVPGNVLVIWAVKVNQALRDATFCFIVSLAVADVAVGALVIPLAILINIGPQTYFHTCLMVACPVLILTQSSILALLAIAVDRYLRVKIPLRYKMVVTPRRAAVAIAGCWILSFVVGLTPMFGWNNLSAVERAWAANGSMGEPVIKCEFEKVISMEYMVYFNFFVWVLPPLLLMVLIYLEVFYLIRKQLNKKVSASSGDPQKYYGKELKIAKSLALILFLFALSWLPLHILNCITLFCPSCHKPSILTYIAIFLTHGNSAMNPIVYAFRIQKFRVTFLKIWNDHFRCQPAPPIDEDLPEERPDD
Method in brief: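 CHO membranes stably expressing hA1AR, pretreated with adenosine deaminase (3 units/mL, 30 min, 37 °C), 22 μg protein/tube. […] GF/B filtration, scintillation counting, percent inhibition at 10 μM.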

Adenosine receptor A2a [2] = target: T2, Adenosine receptor A2a (Homo sapiens, UniProt P29274); test: Displacement of [3H]CGS21680 from human recombinant adenosine A2A receptor expressed in HEK293 cells at 10 uM by liquid scintillation counting; format: cell-based
T2 sequence (P29274 whole entry): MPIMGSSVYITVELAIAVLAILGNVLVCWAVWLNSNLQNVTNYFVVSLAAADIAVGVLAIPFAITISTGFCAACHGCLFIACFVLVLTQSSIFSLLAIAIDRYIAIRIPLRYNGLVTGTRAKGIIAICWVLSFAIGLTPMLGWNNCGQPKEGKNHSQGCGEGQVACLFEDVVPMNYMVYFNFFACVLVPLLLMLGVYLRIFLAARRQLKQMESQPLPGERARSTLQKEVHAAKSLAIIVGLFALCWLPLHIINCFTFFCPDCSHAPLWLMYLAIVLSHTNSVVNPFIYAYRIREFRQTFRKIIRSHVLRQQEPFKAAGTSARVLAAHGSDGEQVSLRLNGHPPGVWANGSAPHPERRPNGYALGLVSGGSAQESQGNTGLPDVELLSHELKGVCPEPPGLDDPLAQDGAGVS
Method in brief: (§1)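 HEK293 membranes stably expressing hA2AAR (20 μg protein/tube), deaminase-treated (3 units/mL, 30 min, 37 °C). Competition against 10 nM [3H]CGS21680 in Tris-HCl 50 mM pH 7.5 with 10 mM MgCl2, 25 °C for 60 min. […] Filtered on GF/B, scintillation counted.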

Homo sapiens = organism: Homo sapiens; test: Selectivity ratio of Ki for human adenosine A2A receptor to Ki for human adenosine A3 receptor
[3] = target: T3, Adenosine receptor A2b (Homo sapiens) (UniProt P29275); test: Agonist activity at human recombinant adenosine A2B receptor expressed in CHO cells assessed as stimulation of cAMP accumulation at 10 uM by liquid scintillation spectrophotometry relative to NECA
T3 sequence (whole entry): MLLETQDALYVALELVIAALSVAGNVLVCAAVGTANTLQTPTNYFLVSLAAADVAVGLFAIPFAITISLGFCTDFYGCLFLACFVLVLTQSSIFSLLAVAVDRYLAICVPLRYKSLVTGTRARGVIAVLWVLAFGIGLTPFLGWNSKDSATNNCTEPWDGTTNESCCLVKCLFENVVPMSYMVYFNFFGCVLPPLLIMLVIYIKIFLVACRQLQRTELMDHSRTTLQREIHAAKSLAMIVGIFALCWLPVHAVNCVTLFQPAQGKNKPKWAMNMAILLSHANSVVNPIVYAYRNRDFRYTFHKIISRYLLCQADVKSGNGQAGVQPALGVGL

Adenosine receptor A3 = target: T4, Adenosine receptor A3 (Homo sapiens, UniProt P0DMS8); test: Displacement of I-AB-MECA from human recombinant adenosine A3 receptor expressed in CHO cells
T4 sequence (P0DMS8 whole entry): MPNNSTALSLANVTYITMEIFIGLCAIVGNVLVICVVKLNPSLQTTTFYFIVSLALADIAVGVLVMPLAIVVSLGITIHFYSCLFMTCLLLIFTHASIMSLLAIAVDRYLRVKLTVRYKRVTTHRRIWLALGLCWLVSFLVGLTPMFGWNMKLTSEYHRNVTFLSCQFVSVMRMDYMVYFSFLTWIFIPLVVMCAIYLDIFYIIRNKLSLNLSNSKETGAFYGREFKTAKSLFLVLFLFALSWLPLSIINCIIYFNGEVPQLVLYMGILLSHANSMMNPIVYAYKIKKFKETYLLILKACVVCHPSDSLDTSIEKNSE

Adenosine receptor A2a [4] = target: T2, Adenosine receptor A2a; test: Displacement of [3H]CGS21680 from human recombinant adenosine A2A receptor expressed in HEK293 cells by liquid scintillation counting; format: cell-based; method in brief: as §1
[5] = target: Adenosine receptors; A1 & A3 (Homo sapiens) (UniProt P30542+P0DMS8); test: Selectivity for human adenosine A3 receptor over human adenosine A1 receptor

SMILES | inhibition [1] | inhibition (Adenosine receptor A2a [2]) | Ki (Adenosine receptor A3) | further results
CNC(=O)[C@@]12C[C@@H]1[C@@H](n1cnc3c(NCc4cccc(Cl)c4)nc(-c4nnn(-c5ccc(N=C=S)cc5)c4CCCCc4cn(-c5ccc(N=C=S)cc5)nn4)nc31)[C@H](O)[C@@H]2O | 4% | 40% |  | 
CNC(=O)[C@@]12C[C@@H]1[C@@H](n1cnc3c(NCc4cccc(Cl)c4)nc(C#CCCCCc4cn(CCNC(C)=O)nn4)nc31)[C@H](O)[C@@H]2O | 12% |  |  | Ratio Ki (Homo sapiens): 109; Activity [3]: 19.4%
CNC(=O)[C@@]12C[C@@H]1[C@@H](n1cnc3c(NCc4cccc(Cl)c4)nc(C#CCCC(=O)NCCNC(=O)CCCCCNC(=O)CCCCC4SCC5NC(=O)NC54)nc31)[C@H](O)[C@@H]2O (some centres not stated) | 12% | 47% | 57.7 nM | 
CNC(=O)[C@@]12C[C@@H]1[C@@H](n1cnc3c(NCc4cccc(Cl)c4)nc(C#CCCCCc4cn(-c5ccc(N=C=S)cc5)nn4)nc31)[C@H](O)[C@@H]2O | 2% | 28% |  | 
C#CCCCC#Cc1nc(NCc2cccc(Cl)c2)c2ncn([C@@H]3[C@H](O)[C@H](O)[C@]4(C(=O)NC)C[C@H]34)c2n1 | 36% |  | 23.6 nM | Ki (Adenosine receptor A2a [4]): 4330 nM; Selectivity ratio [5]: > 400; Ratio Ki (Homo sapiens): 300
CCN1\C(=C/C=C/C=C/C2=[N+](CCCCCC(=O)NCCNC(=O)CCC#Cc3nc(NCc4cccc(Cl)c4)c4ncn([C@H]5[C@H](O)[C@H](O)[C@]6(C(=O)NC)C[C@H]56)c4n3)c3ccc(S(=O)(=O)[O-])cc3C2(C)C)C(C)(C)c2cc(S(=O)(=O)O)ccc21 | 36% |  |  | Ki (Adenosine receptor A2a [4]): 4730 nM
CNC(=O)[C@@]12C[C@@H]1[C@@H](n1cnc3c(NCc4cccc(Cl)c4)nc(C#CCCC(=O)NCCNC(=O)CCCCC4SCC5NC(=O)NC54)nc31)[C@H](O)[C@@H]2O (some centres not stated) | 1% | 51% | 36.4 nM | 
CNC(=O)[C@@]12C[C@@H]1[C@@H](n1cnc3c(NCc4cccc(Cl)c4)nc(C#CCCCCc4cn(CCCCCCNC5SCC6NC(=O)NC65)nn4)nc31)[C@H](O)[C@@H]2O (some centres not stated) |  | 27% | 285 nM | inhibition (INH) [1]: 0%
CNC(=O)[C@@]12C[C@@H]1[C@@H](n1cnc3c(NCc4cccc(Cl)c4)nc(C#CCCCCc4cn(C56CC7CC(CC(C7)C5)C6)nn4)nc31)[C@H](O)[C@@H]2O | 22% |  |  | Ratio Ki (Homo sapiens): 500; Activity [3]: 36.5%
CNC(=O)[C@@]12C[C@@H]1[C@@H](n1cnc3c(NCc4cccc(Cl)c4)nc(C#CCCCCc4cn(CCCCNC(C)=O)nn4)nc31)[C@H](O)[C@@H]2O | 17% |  |  | 
CNC(=O)[C@@]12C[C@@H]1[C@@H](n1cnc3c(NCc4cccc(Cl)c4)nc(C#CCCCCc4cn(Cc5ccc(-n6sccc6=O)cc5)nn4)nc31)[C@H](O)[C@@H]2O | 15% | 49% |  | 
CCNC(=O)[C@H]1O[C@@H](n2cnc3c(N)ncnc32)[C@H](O)[C@@H]1O |  |  |  | Activity [3]: 100%
C#CCCCCC#Cc1nc(NCc2cccc(Cl)c2)c2ncn([C@H]3[C@H](O)[C@H](O)[C@]4(C(=O)NC)C[C@H]34)c2n1 | 31% |  | 29.4 nM | Ki (Adenosine receptor A2a [4]): 7040 nM; Selectivity ratio [5]: > 400; Ratio Ki (Homo sapiens): 300
CNC(=O)[C@@]12C[C@@H]1[C@@H](n1cnc3c(NCc4cccc(Cl)c4)nc(C#CCCCCc4cn(CCCCCCNC(=O)c5ccc(-c6c7ccc(=N)c(S(=O)(=O)O)c-7oc7c(S(=O)(=O)O)c(N)ccc67)c(C(=O)O)c5)nn4)nc31)[C@H](O)[C@@H]2O |  | 23% | 416 nM | inhibition (INH) [1]: 0%
CNC(=O)[C@@]12C[C@@H]1[C@@H](n1cnc3c(NCc4cccc(Cl)c4)nc(C#CCCCCc4cn(-c5ccc(C(=O)O)cc5)nn4)nc31)[C@H](O)[C@@H]2O | 0% | 40% |  | 
CNC(=O)[C@@]12C[C@@H]1[C@@H](n1cnc3c(NCc4cccc(Cl)c4)nc(C#CCCCCc4cn(CCCCN)nn4)nc31)[C@H](O)[C@@H]2O | 13% |  |  | 
CNC(=O)[C@@]12C[C@@H]1[C@@H](n1cnc3c(NCc4cccc(Cl)c4)nc(C#CCCCCc4cn(-c5ccc(N)cc5)nn4)nc31)[C@H](O)[C@@H]2O | 3% |  |  | 
